# Published values from different studies.
# Protocols differ between the studies behind these lines.
# Target: Serine/threonine-protein kinase TAO1 (TAOK1, Homo sapiens, UniProt Q7L7X3)
# Residues used in one study (Q7L7X3 1-1001): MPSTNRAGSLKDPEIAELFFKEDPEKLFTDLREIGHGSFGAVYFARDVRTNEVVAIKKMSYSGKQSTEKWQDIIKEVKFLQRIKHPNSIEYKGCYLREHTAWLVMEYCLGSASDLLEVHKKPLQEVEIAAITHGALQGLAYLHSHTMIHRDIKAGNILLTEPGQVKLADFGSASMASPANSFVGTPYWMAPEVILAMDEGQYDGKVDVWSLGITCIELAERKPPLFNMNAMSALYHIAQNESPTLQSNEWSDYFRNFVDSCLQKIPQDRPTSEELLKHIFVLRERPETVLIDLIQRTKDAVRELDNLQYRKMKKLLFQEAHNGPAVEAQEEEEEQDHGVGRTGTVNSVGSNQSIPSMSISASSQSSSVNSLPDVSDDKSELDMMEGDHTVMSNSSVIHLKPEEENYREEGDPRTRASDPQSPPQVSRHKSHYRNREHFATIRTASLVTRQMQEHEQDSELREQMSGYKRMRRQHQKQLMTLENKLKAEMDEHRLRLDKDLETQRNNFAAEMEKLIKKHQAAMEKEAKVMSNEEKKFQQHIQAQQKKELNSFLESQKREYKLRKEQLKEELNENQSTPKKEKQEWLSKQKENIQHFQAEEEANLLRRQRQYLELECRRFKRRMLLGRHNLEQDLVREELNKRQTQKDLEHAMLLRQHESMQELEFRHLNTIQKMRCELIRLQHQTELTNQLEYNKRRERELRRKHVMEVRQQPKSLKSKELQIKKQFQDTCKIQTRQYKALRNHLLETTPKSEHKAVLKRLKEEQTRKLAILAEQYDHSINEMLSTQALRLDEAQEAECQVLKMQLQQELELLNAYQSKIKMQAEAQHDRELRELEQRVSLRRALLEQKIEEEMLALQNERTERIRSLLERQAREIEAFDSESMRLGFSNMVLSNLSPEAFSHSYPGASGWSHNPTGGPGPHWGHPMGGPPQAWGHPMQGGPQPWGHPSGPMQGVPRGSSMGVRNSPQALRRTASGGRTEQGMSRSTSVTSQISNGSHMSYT
Compound,assay,conditions,remaining binding [%]
O=C(c1ccc(Nc2ncc(Cl)c(-c3cc4ccccc4s3)n2)cc1)N1CCC(N2CCCC2)CC1,"binding, competition with immobilised ligand",1 µM,50
CNC(=O)c1ccccc1Nc1cc(Nc2ccc(N3CCOCC3)cc2OC)ncc1C(F)(F)F,"binding, competition with immobilised ligand",1 µM,< 10
O=C(c1ccc(Nc2nccc(-c3cc4ccccc4s3)n2)cc1)N1CCC(N2CCCC2)CC1,"binding, competition with immobilised ligand",1 µM,82
COc1cccc(CNC(=O)c2nc3scc(COCc4ccc(C(=O)O)cc4)c3c(=O)[nH]2)c1,"cell-free assay, competition with immobilised ligand",1 µM,69.5
CN(C)c1nccc(-c2cnc3ncccn23)n1,binding,1 µM,59
O=C1CCc2cc(Nc3cc(OC4CCOCC4)c([N+](=O)[O-])cc3Cl)ccc2N1,"cell-free assay, competition with immobilised ligand",1 µM,81
CNC(=O)[C@@H]1CC[C@@H](n2c(-c3ccc4cnccc4c3)nc3ccc(C(=O)NCc4cccc(C(N)=O)c4)cc32)C1,"binding, competition with immobilised ligand",1 µM,100
O=C(NCC1CCOCC1)c1n[nH]cc1NC(=O)c1c(F)cccc1F,"binding, competition with immobilised ligand",1 µM,83
O=C(O)[C@@H]1[C@@H](Cn2nnc3ccccc3c2=O)CC[C@H]1C(=O)c1ccc(OCCC2CCOCC2)cc1,"cell-free assay, competition with immobilised ligand",1 µM,100
N[C@H]1CCN(c2nccc(-c3cnn4ncccc34)n2)C1,binding,1 µM,87
COCCOc1nc(-c2ccc(Cl)nc2)nc2c1CN(C(=O)c1ncn3ccccc13)CC2,"cell-free assay, competition with immobilised ligand",0.1 µM,100
COc1cnc(Nc2cccc(S(N)(=O)=O)c2)nc1N1CCN(c2ccccc2)CC1,"binding, competition with immobilised ligand",1 µM,80
C=CC(=O)N1CCC(C(=O)NCC(=O)N2CCN(c3nc(-c4cnc(N)nc4C(F)F)nc(N4CCOCC4)n3)CC2)CC1,"binding, competition with immobilised ligand",1 µM,80
O=C1NC(c2ccccn2)Sc2ccccc21 (stereo not shown),"cell-free assay, competition with immobilised ligand",1 µM,96
C[C@@H]1CCN(c2nccc(-c3cnn4ncccc34)n2)C1,binding,1 µM,83
O=C(c1ccc(Nc2ncc(Cl)c(-c3ccc(Cl)s3)n2)cc1)N1CCC(N2CCCC2)CC1,"binding, competition with immobilised ligand",1 µM,47
c1cnn2ncc(-c3ccnc(N4CCC45COC5)n3)c2c1,binding,1 µM,58
C[C@@H](c1ccc(-n2cnc3c(N)ncnc32)cc1)N1CCc2nn(C)c(Cc3ccccc3)c2C1=O,"binding, competition with immobilised ligand",0.1 µM,90
Cc1cnn2ncc(-c3ccnc(N(C)C)n3)c2c1,binding,1 µM,92
CC1=C(C#N)[C@@H](c2ccc3[nH]nc(C)c3c2)C(C#N)=C(c2ccc(Cl)cc2)N1,"cell-free assay, competition with immobilised ligand",1 µM,100
CC1CCCN1c1nccc(-c2cnn3ncccc23)n1 (stereo not shown),binding,1 µM,100
Nc1cnc(N2CCc3cc(S(=O)(=O)Nc4c(F)cc(Cl)cc4F)cc(N4CCCC4=O)c32)nc1,"cell-free assay, competition with immobilised ligand",1 µM,80
